Experimental data as given in ChEMBL document CHEMBL4689842, “EUbOPEN Chemogenomics Library wave 1” (2021).

Columns and labels:
U2OS [1] = assay: Multiplex assay against U2OS; assay type: toxicity, cell-based; conditions: human
Outline: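 At seeding, live cells were stained with Hoechst33342, BioTracker Green Microtubule Cytoskeleton Dye, MitoTracker Red and Annexin V Alexa Fluor 680. After compound addition they were imaged on a CQ1 microscope at 37°C and 5% CO2, and CellPathfinder machine-learning gating sorted them into Hoechst high-intensity objects or normal cells, with normal cells further split into healthy, pyknosed or fragmented nuclei and pyknosed cells into mitotic or apoptotic. Tubulin, mitochondrial-mass and membrane-permeability phenotypes are given as per cents of cells with healthy nuclei.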

U2OS [2] = assay: Incucyte cell viability with U2OS; assay type: toxicity, cell-based; conditions: human, 10 µM, compound concentration 10 uM; note: filed as whole numbers so only -1 and 0 and 1 occur
[3] = 24 h, 10 µM, compound concentration 10 uM, replicate 1
[4] = 24 h, 10 µM, compound concentration 10 uM, replicate 2
[5] = 48 h, 1 µM, compound concentration 1 uM, replicate 1
[6] = 48 h, 1 µM, compound concentration 1 uM, replicate 2
[7] = 48 h, 10 µM, compound concentration 10 uM, replicate 1
[8] = 48 h, 10 µM, compound concentration 10 uM, replicate 2

CN1C(=O)[C@@H](NC(=O)c2cc3ccccc3[nH]2)N=C(c2ccccc2)c2ccccc21 [DEVAZEPIDE]
Total Cell Count (U2OS [1]; 24 h, 1 µM, compound concentration 1 uM, replicate 2): 79 | Population Apoptotic (%) (U2OS [1]; [3]): 87% | Population Fragmented Nuclei (%) (U2OS [1]; [3]): 22% | Population Healthy Nuclei (%) (U2OS [1]; [3]): 49% | Population Hoechst High Intensity Objects (%) (U2OS [1]; [3]): 6% | Population Membrane Permeable-Phenotype (%) (U2OS [1]; [3]): 29% | Population Mitochondria Different-Phenotype (%) (U2OS [1]; [3]): 29% | Population Mitotic Cells (%) (U2OS [1]; [3]): 12% | Population Normal (%) (U2OS [1]; [3]): 93% | Population Pyknosed Nuclei (%) (U2OS [1]; [3]): 27% | Population Tubulin-Different-Phenotype (%) (U2OS [1]; [3]): 47% | Total Cell Count (U2OS [1]; [3]): 123 | Population Apoptotic (%) (U2OS [1]; [4]): 92% | Population Fragmented Nuclei (%) (U2OS [1]; [4]): 28% | Population Hoechst High Intensity Objects (%) (U2OS [1]; [4]): 7% | Population Membrane Permeable-Phenotype (%) (U2OS [1]; [4]): 19% | Population Mitochondria Different-Phenotype (%) (U2OS [1]; [4]): 45% | Population Mitotic Cells (%) (U2OS [1]; [4]): 7% | Population Normal (%) (U2OS [1]; [4]): 92% | Population Pyknosed Nuclei (%) (U2OS [1]; [4]): 22% | Population Tubulin-Different-Phenotype (%) (U2OS [1]; [4]): 51% | Total Cell Count (U2OS [1]; [4]): 68 | Population Apoptotic (%) (U2OS [1]; [5]): 33% | Population Fragmented Nuclei (%) (U2OS [1]; [5]): 9% | Population Healthy Nuclei (%) (U2OS [1]; [5]): 82% | Population Hoechst High Intensity Objects (%) (U2OS [1]; [5]): 3% | Population Membrane Permeable-Phenotype (%) (U2OS [1]; [5]): 4% | Population Mitochondria Different-Phenotype (%) (U2OS [1]; [5]): 14% | Population Mitotic Cells (%) (U2OS [1]; [5]): 66% | Population Normal (%) (U2OS [1]; [5]): 96% | Population Pyknosed Nuclei (%) (U2OS [1]; [5]): 8% | Population Tubulin-Different-Phenotype (%) (U2OS [1]; [5]): 8% | Total Cell Count (U2OS [1]; [5]): 231 | Population Apoptotic (%) (U2OS [1]; [6]): 50% | Population Fragmented Nuclei (%) (U2OS [1]; [6]): 8% | Population Healthy Nuclei (%) (U2OS [1]; [6]): 78% | Population Hoechst High Intensity Objects (%) (U2OS [1]; [6]): 1% | Population Membrane Permeable-Phenotype (%) (U2OS [1]; [6]): 5% | Population Mitochondria Different-Phenotype (%) (U2OS [1]; [6]): 18% | Population Mitotic Cells (%) (U2OS [1]; [6]): 50% | Population Normal (%) (U2OS [1]; [6]): 98% | Population Pyknosed Nuclei (%) (U2OS [1]; [6]): 12% | Population Tubulin-Different-Phenotype (%) (U2OS [1]; [6]): 16% | Total Cell Count (U2OS [1]; [6]): 96 | Population Apoptotic (%) (U2OS [1]; [7]): 89% | Population Fragmented Nuclei (%) (U2OS [1]; [7]): 21% | Population Healthy Nuclei (%) (U2OS [1]; [7]): 37% | Population Hoechst High Intensity Objects (%) (U2OS [1]; [7]): 5% | Population Membrane Permeable-Phenotype (%) (U2OS [1]; [7]): 31% | Population Mitochondria Different-Phenotype (%) (U2OS [1]; [7]): 38% | Population Mitotic Cells (%) (U2OS [1]; [7]): 10% | Population Normal (%) (U2OS [1]; [7]): 94% | Population Pyknosed Nuclei (%) (U2OS [1]; [7]): 41% | Population Tubulin-Different-Phenotype (%) (U2OS [1]; [7]): 45% | Total Cell Count (U2OS [1]; [7]): 124 | Population Apoptotic (%) (U2OS [1]; [8]): 92% | Population Fragmented Nuclei (%) (U2OS [1]; [8]): 24% | Population Healthy Nuclei (%) (U2OS [1]; [8]): 50% | Population Hoechst High Intensity Objects (%) (U2OS [1]; [8]): 13% | Population Membrane Permeable-Phenotype (%) (U2OS [1]; [8]): 55% | Population Mitochondria Different-Phenotype (%) (U2OS [1]; [8]): 55% | Population Mitotic Cells (%) (U2OS [1]; [8]): 7% | Population Normal (%) (U2OS [1]; [8]): 86% | Population Pyknosed Nuclei (%) (U2OS [1]; [8]): 24% | Population Tubulin-Different-Phenotype (%) (U2OS [1]; [8]): 58% | Total Cell Count (U2OS [1]; [8]): 66 | Growth Rate (U2OS [2]; 0 h, replicate number 1, timepoint 0 hours): 0 | Growth Rate (U2OS [2]; 6 h, replicate number 1, timepoint 6 hours): 1 | Growth Rate (U2OS [2]; 12 h, replicate number 1, timepoint 12 hours): 1 | Growth Rate (U2OS [2]; 18 h, replicate number 1, timepoint 18 hours): 1 | Growth Rate (U2OS [2]; 18 h, replicate number 2, timepoint 18 hours): 0 | Growth Rate (U2OS [2]; 24 h, replicate number 1, timepoint 24 hours): 1 | Growth Rate (U2OS [2]; 24 h, replicate number 2, timepoint 24 hours): 0
